Test results taken from ChEMBL document CHEMBL1649179, “Pharmacokinetics of LB80331 and LB80317 following oral administration of LB80380, a new antiviral agent for chronic hepatitis B (CHB), in healthy adult subjects, CHB patients, and mice” (Antimicrob Agents Chemother, 2009).

Legend:
Homo sapiens [1] = test: Half life in chronic hepatitis B virus infected patient assessed as (1-((2-amino-9H-purin-9-yl)methyl)cyclopropoxy)me at 240 mg, po administered as single dose by LC-MS analysis; format: ADME, organism-based; conditions: in vivo
Method in brief: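 CHB patients given LB80380 orally once daily for 4 weeks. Plasma was sampled on day 1 and at steady state (weeks 2–4), predose and 0.5, 1, 2, 3, 4, 6, 8 and 24 h postdose. LB80331 was measured by validated LC-MS/MS (LLOQ 5 ng/ml). Terminal-phase apparent t1/2 came from noncompartmental analysis and was flagged if extrapolated AUC exceeded 20% of AUC0-24.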

Homo sapiens [2] = test: Tmax in chronic hepatitis B virus infected patient assessed as (1-((2-amino-9H-purin-9-yl)methyl)cyclopropoxy)me at 240 mg, po administered as single dose by LC-MS analysis; format: ADME, organism-based; conditions: in vivo
Method in brief: (§1)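 Daily oral LB80380 was given to CHB patients over 4 weeks. Blood was drawn on day 1 and at steady state (weeks 2–4), predose and 0.5–24 h postdose. Plasma LB80331 (LLOQ 5 ng/ml) and LB80317 (LLOQ 10 ng/ml) were measured by LC-MS/MS after protein-precipitation extraction. Tmax was taken by noncompartmental analysis.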

Homo sapiens [3] = test: Cmax in chronic hepatitis B virus infected patient assessed as (1-((2-amino-9H-purin-9-yl)methyl)cyclopropoxy)me at 30 mg, po administered as single dose by LC-MS analysis; format: ADME, organism-based; parameters: dose 30 mg, route oral; conditions: in vivo
Method in brief: (§2)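 CHB patients (HBsAg/HBeAg positive), six per dose cohort, given a first oral dose on day 1. Plasma sampled at baseline. Analysis by validated LC-MS/MS after protein precipitation with a stable-isotope internal standard; LLOQ 5 ng/ml for LB80331. Noncompartmental analysis gives Cmax and AUC0-∞.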

Liver [4] = test: Half life in CD-1 mouse liver assessed as (1-((2-amino-9H-purin-9-yl)methyl)cyclopropoxy)me at 30 mg/kg, po administered as single dose by LC-MS analysis; format: ADME, organism-based; parameters: dose 30 mg/kg, route oral; conditions: in vivo
Method in brief: (§3)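 Male CD-1 mice given a single oral dose in 100% PEG 400. Samples extracted with perchloric acid and neutralized with ammonium bicarbonate. One aliquot assayed for the free analyte; the other treated with calf intestinal phosphatase to give the total including di-/triphosphates. Analysis by LC-MS/MS.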

Liver [5] = test: Half life in CD-1 mouse liver assessed as di- and triphosphates of (1-((2-amino-9H-purin-9-yl)methyl)cyclopropoxy)me at 30 mg/kg, po administered as single dose by LC-MS analysis; format: ADME, organism-based; parameters: dose 30 mg/kg, route oral; conditions: in vivo; method in brief: as §3
Homo sapiens [6] = test: Oral clearance in chronic hepatitis B virus infected patient assessed as (1-((2-amino-9H-purin-9-yl)methyl)cyclopropoxy)me at 60 mg, po qd for 4 weeks by LC-MS analysis; format: ADME, organism-based; conditions: in vivo, 672 h
Method in brief: (§4)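 Oral LB80380 was given once daily for 4 weeks to CHB patients. Plasma LB80331 was quantified by validated LC-MS/MS after protein precipitation, with stable-isotope internal standard, at baseline and steady state (weeks 2–4), 0–24 h postdose. Noncompartmental CL/F was calculated as dose (adjusted for LB80380/LB80331 molecular weights) divided by AUC (AUC0-∞ single dose; AUC0-24 steady state).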

Homo sapiens [7] = test: Cmax in high fat diet fed healthy human assessed as (1-((2-amino-9H-purin-9-yl)methyl)cyclopropoxy)me at 60 mg, po administered as single dose by LC-MS analysis; format: ADME, organism-based; parameters: dose 60 mg, route oral; conditions: in vivo
Method in brief: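 Healthy subjects given a single oral dose after an overnight fast or after a high-fat breakfast. Plasma LB80331 measured by validated LC-MS/MS (LLOQ 5 ng/ml) after protein precipitation. Cmax by noncompartmental analysis.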

Homo sapiens [8] = test: Tmax in chronic hepatitis B virus infected patient assessed as (1-((2-amino-9H-purin-9-yl)methyl)cyclopropoxy)me at 60 mg, po qd for 4 weeks by LC-MS analysis; format: ADME, organism-based; conditions: in vivo, 672 h; method in brief: as §1
Homo sapiens [9] = test: Oral clearance in chronic hepatitis B virus infected patient assessed as (1-((2-amino-9H-purin-9-yl)methyl)cyclopropoxy)me at 30 mg, po qd for 4 weeks by LC-MS analysis; format: ADME, organism-based; conditions: in vivo, 672 h; method in brief: as §4
Homo sapiens [10] = test: Oral clearance in chronic hepatitis B virus infected patient assessed as (1-((2-amino-9H-purin-9-yl)methyl)cyclopropoxy)me at 120 mg, po administered as single dose by LC-MS analysis; format: ADME, organism-based; conditions: in vivo; method in brief: as §4
Liver [11] = test: AUC (0 to infinity) in CD-1 mouse liver assessed as di- and triphosphates of (1-((2-amino-9H-purin-9-yl)methyl)cyclopropoxy)me at 30 mg/kg, po administered as single dose by LC-MS analysis; format: ADME, organism-based; parameters: time infinity, dose 30 mg/kg, route oral; conditions: in vivo; method in brief: as §3
Homo sapiens [12] = test: Tmax in chronic hepatitis B virus infected patient assessed as (1-((2-amino-9H-purin-9-yl)methyl)cyclopropoxy)me at 120 mg, po qd for 4 weeks by LC-MS analysis; format: ADME, organism-based; conditions: in vivo, 672 h; method in brief: as §1
Homo sapiens [13] = test: Oral clearance in chronic hepatitis B virus infected patient assessed as (1-((2-amino-9H-purin-9-yl)methyl)cyclopropoxy)me at 60 mg, po administered as single dose by LC-MS analysis; format: ADME, organism-based; conditions: in vivo; method in brief: as §4
Liver [14] = test: AUC (0 to infinity) in CD-1 mouse liver assessed as (1-((2-amino-9H-purin-9-yl)methyl)cyclopropoxy)me at 30 mg/kg, po administered as single dose by LC-MS analysis; format: ADME, organism-based; parameters: time infinity, dose 30 mg/kg, route oral; conditions: in vivo; method in brief: as §3
Homo sapiens [15] = test: AUC (0 to infinity) in chronic hepatitis B virus infected patient assessed as (1-((2-amino-9H-purin-9-yl)methyl)cyclopropoxy)me at 240 mg, po administered as single dose by LC-MS analysis; format: ADME, organism-based, Plasma; parameters: dose 240 mg, route oral, time infinity; conditions: in vivo; method in brief: as §2
Homo sapiens [16] = test: Tmax in chronic hepatitis B virus infected patient assessed as (1-((2-amino-9H-purin-9-yl)methyl)cyclopropoxy)me at 120 mg, po administered as single dose by LC-MS analysis; format: ADME, organism-based; conditions: in vivo; method in brief: as §1
Plasma = test: AUC (0 to 36 hrs) in CD-1 mouse plasma assessed as (1-((2-amino-9H-purin-9-yl)methyl)cyclopropoxy)me at 30 mg/kg, po administered as single dose by LC-MS analysis; format: ADME, organism-based; parameters: time < 36 hr, dose 30 mg/kg, route oral; conditions: in vivo; method in brief: as §3
Homo sapiens [17] = test: Cmax in chronic hepatitis B virus infected patient assessed as (1-((2-amino-9H-purin-9-yl)methyl)cyclopropoxy)me at 60 mg, po qd for 4 weeks by LC-MS analysis; format: ADME, organism-based; parameters: dose 60 mg, route oral; conditions: in vivo, 672 h
Method in brief: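 CHB patients, oral once daily for 4 weeks. Plasma sampled at steady state (weeks 2–4), predose and at 0.5, 1, 2, 3, 4, 6, 8 and 24 h postdose. LB80331 measured by validated LC-MS/MS (LLOQ 5 ng/ml) after protein precipitation with a stable-isotope internal standard. Cmax by noncompartmental analysis.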

Homo sapiens [18] = test: Tmax in chronic hepatitis B virus infected patient assessed as (1-((2-amino-9H-purin-9-yl)methyl)cyclopropoxy)me at 60 mg, po administered as single dose by LC-MS analysis; format: ADME, organism-based; conditions: in vivo; method in brief: as §1
Homo sapiens [19] = test: Tmax in chronic hepatitis B virus infected patient assessed as (1-((2-amino-9H-purin-9-yl)methyl)cyclopropoxy)me at 240 mg, po qd for 4 weeks by LC-MS analysis; format: ADME, organism-based; conditions: in vivo, 672 h; method in brief: as §1

t1/2 (Homo sapiens [1]): 3 h | Tmax (Homo sapiens [2]): 2 h | Cmax (Homo sapiens [3]): 200 ng/mL | t1/2 (Liver [4]): 2.8 h | t1/2 (Liver [5]): 3.2 h | CL/F (Homo sapiens [6]): 273 mL/min | Cmax (Homo sapiens [7]): 246 ng/mL | Tmax (Homo sapiens [8]): 2 h | CL/F (Homo sapiens [9]): 289 mL/min | CL/F (Homo sapiens [10]): 273 mL/min | AUC (Liver [11]): 64 µM·h | Tmax (Homo sapiens [12]): 1 h | CL/F (Homo sapiens [13]): 244 mL/min | AUC (Liver [14]): 102 µM·h | AUC (Homo sapiens [15]): 6302 ng·h/mL | Tmax (Homo sapiens [16]): 2 h | AUC (Plasma): 17 µM·h | Cmax (Homo sapiens [17]): 362 ng/mL | Tmax (Homo sapiens [18]): 2 h | Tmax (Homo sapiens [19]): 2 h
SMILES: Nc1ncc2ncn(CC3(OCP(=O)(O)O)CC3)c2n1 [BESIFOVIR]
